The text below walks through data of ChEMBL document CHEMBL4602736, “Progress in the Field of Aldehyde Dehydrogenase Inhibitors: Novel Imidazo[1,2-a]pyridines against the 1A Family” (ACS Med Chem Lett, 2020).

Molecules are shown by their SMILES. Activity calls are given as the source filed them. The rule behind the calls is not given here.

Usually IC50 stands for the concentration that inhibits the measured activity by half. One may read the Ki as the equilibrium dissociation constant of an inhibitor or competing ligand from its target.

Assay [1] deals with T1, Retinal dehydrogenase 2 (Homo sapiens) (UniProt O94788).
T1 sequence (whole entry): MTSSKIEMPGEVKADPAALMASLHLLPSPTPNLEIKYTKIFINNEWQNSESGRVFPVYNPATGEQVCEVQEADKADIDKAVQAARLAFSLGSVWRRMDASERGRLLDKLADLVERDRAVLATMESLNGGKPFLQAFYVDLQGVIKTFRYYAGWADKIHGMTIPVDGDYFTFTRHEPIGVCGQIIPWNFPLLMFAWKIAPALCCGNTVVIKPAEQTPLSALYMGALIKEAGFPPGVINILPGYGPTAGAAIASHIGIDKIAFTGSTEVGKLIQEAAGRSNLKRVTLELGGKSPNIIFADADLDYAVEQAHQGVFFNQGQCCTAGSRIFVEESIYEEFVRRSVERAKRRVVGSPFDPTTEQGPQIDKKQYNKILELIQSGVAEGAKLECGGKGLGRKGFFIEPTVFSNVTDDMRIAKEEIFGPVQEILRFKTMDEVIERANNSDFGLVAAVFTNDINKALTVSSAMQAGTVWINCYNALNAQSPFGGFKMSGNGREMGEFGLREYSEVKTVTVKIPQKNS
In words: Inhibition of human recombinant ALDH1A2 assessed as remaining enzyme activity at 25 uM pre-incubated for 5 mins before acetaldehyde addition by continuous spectrometric assay relative to control. In a few lines: (§1)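 Preliminary single-concentration screen at 25 μM against human recombinant ALDH1A1, ALDH1A2 and ALDH1A3, scored as residual enzyme activity versus control.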

Assay [2] deals with T2, Retinaldehyde dehydrogenase 3 (Homo sapiens) (UniProt P47895).
T2 sequence (whole entry): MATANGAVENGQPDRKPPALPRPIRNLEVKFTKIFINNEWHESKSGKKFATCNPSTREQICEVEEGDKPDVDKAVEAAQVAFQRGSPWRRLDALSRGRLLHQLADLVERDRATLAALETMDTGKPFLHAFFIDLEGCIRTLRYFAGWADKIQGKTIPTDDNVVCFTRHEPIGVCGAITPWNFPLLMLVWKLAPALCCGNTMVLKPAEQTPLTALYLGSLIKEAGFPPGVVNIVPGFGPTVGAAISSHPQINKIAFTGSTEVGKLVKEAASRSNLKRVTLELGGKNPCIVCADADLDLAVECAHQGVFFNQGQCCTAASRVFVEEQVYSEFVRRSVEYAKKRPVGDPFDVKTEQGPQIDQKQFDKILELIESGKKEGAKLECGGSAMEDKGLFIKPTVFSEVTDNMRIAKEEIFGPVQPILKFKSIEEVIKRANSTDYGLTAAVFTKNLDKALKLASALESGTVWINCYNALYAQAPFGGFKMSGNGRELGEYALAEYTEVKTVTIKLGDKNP
In words: Inhibition of human recombinant ALDH1A3 assessed as remaining enzyme activity at 25 uM pre-incubated for 5 mins before acetaldehyde addition by continuous spectrometric assay relative to control. In a few lines:
as §1

Assay [3] deals with T3, Aldehyde dehydrogenase 1A1 (Homo sapiens) (UniProt P00352).
T3 sequence (whole entry): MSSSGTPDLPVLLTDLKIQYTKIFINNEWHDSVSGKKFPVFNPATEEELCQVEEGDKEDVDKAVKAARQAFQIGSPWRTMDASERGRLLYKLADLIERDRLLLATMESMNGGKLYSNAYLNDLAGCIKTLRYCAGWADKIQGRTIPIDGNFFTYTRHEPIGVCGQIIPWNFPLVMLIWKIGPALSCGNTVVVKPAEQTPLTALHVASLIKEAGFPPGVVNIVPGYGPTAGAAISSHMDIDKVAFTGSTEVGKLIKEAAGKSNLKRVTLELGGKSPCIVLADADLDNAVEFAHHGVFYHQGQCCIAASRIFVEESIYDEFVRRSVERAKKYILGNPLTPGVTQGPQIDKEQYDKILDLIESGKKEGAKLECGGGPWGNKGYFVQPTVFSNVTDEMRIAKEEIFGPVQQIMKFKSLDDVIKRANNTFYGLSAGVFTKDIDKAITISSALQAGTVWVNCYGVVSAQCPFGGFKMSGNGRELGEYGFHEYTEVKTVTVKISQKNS
In words: Inhibition of human recombinant ALDH1A1 assessed as remaining enzyme activity at 25 uM pre-incubated for 5 mins before acetaldehyde addition by continuous spectrometric assay relative to control. In a few lines: as §1

Assay [4] deals with T4, Retinaldehyde dehydrogenase 3 (Homo sapiens, UniProt P47895).
T4 sequence (P47895 whole entry): T2 sequence (whole entry)
In words: Inhibition of human recombinant ALDH1A3 pre-incubated for 5 mins before acetaldehyde addition by continuous spectrometric assay relative to control. In a few lines:
(§2)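 IC50 is the concentration giving 50% inhibition of the human recombinant isoform. Compounds with no significant inhibition at 25 μM were listed as not active and had no IC50 determined.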

Assay [5] has as its target T5, Aldehyde dehydrogenase 1A1 (Homo sapiens, UniProt P00352).
T5 sequence (P00352 whole entry): T3 sequence (whole entry)
In words: Inhibition of human recombinant ALDH1A1 pre-incubated for 5 mins before acetaldehyde addition by continuous spectrometric assay relative to control. The essentials: as §2

The target in assay [6] is T6, Retinal dehydrogenase 2 (Homo sapiens, UniProt O94788).
T6 sequence (O94788 whole entry): T1 sequence (whole entry)
In words: Inhibition of human recombinant ALDH1A2 pre-incubated for 5 mins before acetaldehyde addition by continuous spectrometric assay relative to control. The essentials: as §2

In assay [7] the target is T5, Aldehyde dehydrogenase 1A1. In words: Competitive inhibition of human recombinant ALDH1A1 pre-incubated for 5 mins before acetaldehyde addition by continuous spectrometric assay relative to control.
Assay [8] concerns the target T4, Retinaldehyde dehydrogenase 3. In words: Competitive inhibition of human recombinant ALDH1A3 pre-incubated for 5 mins before acetaldehyde addition by continuous spectrometric assay relative to control.
Assay [9] has as its target T6, Retinal dehydrogenase 2. In words: Competitive inhibition of human recombinant ALDH1A2 pre-incubated for 5 mins before acetaldehyde addition by continuous spectrometric assay relative to control.
For assay [10], the system named is U-87 MG. In words: Antiproliferative activity against human U87MG cells assessed as reduction in cell vitality at 100 nM to 10 uM incubated for 72 hrs by MTT assay. It is filed as functional, cell-based. Particulars: U-87MG ATCC.

On to `COc1ccc(-c2cn3cccc(-c4ccc(Cl)cc4)c3n2)cc1`, for which the Activity in [1], in assay [2] and in [3] was 75 to 100% each time.
With `Cc1ccc(-c2cn3cccc(-c4ccc(F)cc4)c3n2)cc1`, the Activity is 50 to 75% in assay [1], 75 to 100% in assay [2] and 75 to 100% in assay [3].
Consider `O=C(COc1ccc(-c2cccn3cc(-c4ccccc4)nc23)cc1)c1ccccc1`, for which the Activity in [1], in assay [2] and in [3] was 75 to 100% in each case.
As to `COc1cccc(-c2cn3cccc(-c4ccc(-c5ccccc5)cc4)c3n2)c1`, the Activity in assay [1], in assay [2] and in assay [3] was 75 to 100% throughout.
For the compound `COc1ccc(-c2cn3cccc(-c4ccc(F)cc4)c3n2)cc1`, the Activity in assay [1], in assay [2] and in [3] was 75 to 100% each time.
On to `c1ccc(-c2ccc(-c3cccn4cc(-c5ccccc5)nc34)cc2)cc1`, for which the Activity in [1], in assay [2] and in assay [3] was 75 to 100% each time.
Regarding `COc1cccc(-c2cn3cccc(-c4ccc(Cl)cc4)c3n2)c1`, the 50% inhibitory concentration (IC50) is 4.3 µM in assay [4], “Not Active” in assay [5] and “Not Active” in [6]. Moreover, the results for the Activity in assay [1], in [2] and in assay [3] were 50 to 75%, 50 to 75% and 75 to 100%, respectively.
In the case of `Cc1ccc(-c2cn3cccc(-c4ccccc4)c3n2)cc1`, the results for the Activity in assay [1], in assay [2] and in assay [3] were 50 to 75%, 50 to 75% and 75 to 100%, respectively.
`COc1cccc(-c2cn3cccc(-c4ccc(F)cc4)c3n2)c1`: the 50% inhibitory concentration (IC50) is 7.2 µM in assay [4], “Not Active” in [5] and “Not Active” in assay [6]. Further, the values for the Activity in assay [1], in [2] and in [3] were 25 to 50%, 50 to 75% and 75 to 100%, respectively.
Consider `COc1ccc(-c2cn3cccc(-c4cc(OC)c(OC)c(OC)c4)c3n2)cc1`, for which the Activity in [1], in [2] and in [3] was 75 to 100% each time.
Turning to `CC(C)Cc1ccc(-c2cccn3cc(-c4ccccc4)nc23)cc1`, the Activity was 75 to 100% in [1], 75 to 100% in assay [2] and 50 to 75% in [3].
With `Cc1ccc(-c2cn3cccc(-c4ccc(Cl)cc4)c3n2)cc1`, the values for the Activity in [1], in assay [2] and in assay [3] were 75 to 100%, 50 to 75% and 75 to 100%, respectively.
For the compound `COC(=O)c1ccc(-c2cccn3cc(-c4ccccc4)nc23)cc1`, the half-inhibitory concentration (IC50) is 0.66 µM in assay [4], “Not Active” in assay [5] and “Not Active” in assay [6]. The Ki came out at 79.5 µM in assay [7], 0.12 µM in assay [8] and 0.92 µM in assay [9]. The Activity was in the range of 25 to 50% in assay [1], 0 to 25% in assay [2] and 75 to 100% in assay [3].
As for `COc1ccc(-c2cn3cccc(-c4ccc(-c5ccccc5)cc4)c3n2)cc1`, the values for the Activity in assay [1], in assay [2] and in [3] were 75 to 100%, 75 to 100% and 50 to 75%, respectively.
Turning to `c1ccc(-c2cn3cccc(-c4ccccc4)c3n2)cc1`, the figures for the IC50 in assay [4], in [5] and in assay [6] (read-out: IC50) were 80.6 µM, “Not Active” and 61.4 µM, respectively. For the same compound, the Activity fell in the range of 50 to 75% in assay [1], 50 to 75% in [2] and 75 to 100% in assay [3].
As to `Clc1ccc(-c2cccn3cc(-c4ccccc4)nc23)cc1`, the IC50 stood at 5.5 µM in assay [4], 168 µM in [5] (read-out: IC50) and 27.6 µM in assay [6] (read-out: IC50). The outcome in assay [10] was Active. Also, the figures for the Ki in assay [7], in assay [8] and in assay [9] were 168 µM, 8.7 µM and 27.6 µM, respectively. In addition, the figures for the Activity in [1], in assay [2] and in assay [3] were 50 to 75%, 50 to 75% and 75 to 100%, respectively.
Turning to `COC(=O)c1ccc(-c2cccn3cc(-c4ccc(OC)cc4)nc23)cc1`, the Activity in [1] was in the range of 75 to 100%; in assay [2], 50 to 75%; in assay [3] it was 75 to 100%.
Consider `COc1cccc(-c2cn3cccc(-c4cc(OC)c(OC)c(OC)c4)c3n2)c1`, for which the Activity in [1], in assay [2] and in assay [3] was 75 to 100% throughout.
Take `Fc1ccc(-c2cccn3cc(-c4ccccc4)nc23)cc1`: the IC50 in [4] is 6 µM; in [5], “Not Active”; in assay [6], “Not Active”. The Activity was in the range of 25 to 50% in assay [1], 25 to 50% in assay [2] and 75 to 100% in assay [3].
Consider `COc1ccc(-c2cn3cccc(-c4cc(OC)cc(OC)c4)c3n2)cc1`, for which the Activity in assay [1], in [2] and in assay [3] was 75 to 100% each time.
